The values below come from paper PMC7586065 (Neoplasia (New York, N.Y.), 2020).

Series [1] has as its system PI3Kα. As to conditions: cited from earlier work.
Series [2] has as its system Pfeiffer. As to conditions: data in the literature; cited from earlier work.
The subject of series [3] is OCI-LY19. As to conditions: data in the literature; cited from earlier work.
The test system of series [4] is Toledo. The conditions noted are these: data in the literature; cited from earlier work.
Series [5] deals with PI3Kγ. As to conditions: cited from earlier work.
For series [6], the system named is WSU-DLCL2. As to conditions: data in the literature; cited from earlier work.
Series [7] deals with PI3Kδ signaling. The conditions noted are these: read-out: EC50 of inhibition of PI3Kδ signaling; cell-based assay; cited from earlier work.
Series [8] is described as follows: Pharmacokinetics in xenograft model. In kind it is in vivo, SCID mice. As to conditions: CB17 SCID, mouse, plasma, po. In outline: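 CB17 SCID mice bearing subcutaneous SU-DHL-6 tumours received test compound orally once daily in 1% carboxymethylcellulose/0.5% Tween 80. Heparinised blood was drawn predose and at 10, 30, 60, 120, 360, 600 and 1440 min on days 1 and 14. Plasma was spun at 4500 rpm, 10 min, 4 °C, then assayed by LC-MS/MS against a stable-isotope internal standard. Sub-LLOQ values were excluded.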

The target in series [9] is PI3Kγ (Mus musculus, UniProt Q9JHG7). In words: Cell-based pAKT AlphaLISA, C5a stimulated RAW264.7 cells. Summed up:
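RAW264.7 cells (DMEM, 10% FBS, penicillin/streptomycin, 37 °C) were stimulated with 80 ng/mL C5a for 5 min and given ten test-compound concentrations (0–100 µM) in triplicate. The PI3Kδ comparator used Raji cells stimulated with 3 µg/mL anti-IgM F(ab')2 for 10 min, dosed 0–3000 nM. pAKT was quantified by AlphaLISA, and IC50 was taken from signal–concentration curves.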

Series [10] concerns the target PI3Kα (Mus musculus, UniProt P42337). In words: Cell-based pAKT AlphaLISA, IGF-1 stimulated C2C12 cells.
The mark [11] stands for this setting: 100 mg/kg, 100 mg/kg once daily oral, day 1.
Where [12] appears, read: 100 mg/kg, 100 mg/kg once daily oral, day 14.
[13] abbreviates: 200 mg/kg, 200 mg/kg once daily oral, day 1.
[14] abbreviates: 200 mg/kg, 200 mg/kg once daily oral, day 14.

Where two headings read alike, the source gives them in different places. Bounds are passed on as bounds.

Chain of PI3Kγ (Q9JHG7 whole entry): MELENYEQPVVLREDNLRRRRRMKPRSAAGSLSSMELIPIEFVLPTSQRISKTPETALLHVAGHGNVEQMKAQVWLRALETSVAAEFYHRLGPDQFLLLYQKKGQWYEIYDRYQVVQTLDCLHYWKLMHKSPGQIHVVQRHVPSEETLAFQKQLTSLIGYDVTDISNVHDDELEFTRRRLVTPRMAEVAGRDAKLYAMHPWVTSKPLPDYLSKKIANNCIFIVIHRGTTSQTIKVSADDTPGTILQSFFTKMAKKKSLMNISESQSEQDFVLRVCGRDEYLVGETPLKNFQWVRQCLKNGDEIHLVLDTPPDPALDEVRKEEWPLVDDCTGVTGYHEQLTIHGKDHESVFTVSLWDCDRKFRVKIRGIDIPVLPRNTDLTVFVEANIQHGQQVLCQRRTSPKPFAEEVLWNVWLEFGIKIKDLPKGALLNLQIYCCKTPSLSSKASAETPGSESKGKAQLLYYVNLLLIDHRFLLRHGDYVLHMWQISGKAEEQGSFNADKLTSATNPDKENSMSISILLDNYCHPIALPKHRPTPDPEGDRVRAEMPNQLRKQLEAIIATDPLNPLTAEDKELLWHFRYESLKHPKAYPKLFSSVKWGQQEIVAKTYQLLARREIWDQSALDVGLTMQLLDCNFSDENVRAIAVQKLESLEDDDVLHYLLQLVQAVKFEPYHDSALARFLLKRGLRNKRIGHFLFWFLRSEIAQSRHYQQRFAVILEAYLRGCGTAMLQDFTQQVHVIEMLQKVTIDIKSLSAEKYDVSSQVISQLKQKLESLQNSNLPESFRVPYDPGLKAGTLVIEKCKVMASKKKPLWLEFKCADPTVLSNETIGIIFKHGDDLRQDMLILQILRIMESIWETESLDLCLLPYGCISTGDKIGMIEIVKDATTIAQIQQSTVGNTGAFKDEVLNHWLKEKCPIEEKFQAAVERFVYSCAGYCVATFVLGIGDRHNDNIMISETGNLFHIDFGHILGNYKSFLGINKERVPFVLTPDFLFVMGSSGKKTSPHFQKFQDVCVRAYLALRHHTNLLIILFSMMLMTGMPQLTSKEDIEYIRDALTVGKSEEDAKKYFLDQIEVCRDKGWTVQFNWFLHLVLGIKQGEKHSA
Chain of PI3Kα (P42337 whole entry): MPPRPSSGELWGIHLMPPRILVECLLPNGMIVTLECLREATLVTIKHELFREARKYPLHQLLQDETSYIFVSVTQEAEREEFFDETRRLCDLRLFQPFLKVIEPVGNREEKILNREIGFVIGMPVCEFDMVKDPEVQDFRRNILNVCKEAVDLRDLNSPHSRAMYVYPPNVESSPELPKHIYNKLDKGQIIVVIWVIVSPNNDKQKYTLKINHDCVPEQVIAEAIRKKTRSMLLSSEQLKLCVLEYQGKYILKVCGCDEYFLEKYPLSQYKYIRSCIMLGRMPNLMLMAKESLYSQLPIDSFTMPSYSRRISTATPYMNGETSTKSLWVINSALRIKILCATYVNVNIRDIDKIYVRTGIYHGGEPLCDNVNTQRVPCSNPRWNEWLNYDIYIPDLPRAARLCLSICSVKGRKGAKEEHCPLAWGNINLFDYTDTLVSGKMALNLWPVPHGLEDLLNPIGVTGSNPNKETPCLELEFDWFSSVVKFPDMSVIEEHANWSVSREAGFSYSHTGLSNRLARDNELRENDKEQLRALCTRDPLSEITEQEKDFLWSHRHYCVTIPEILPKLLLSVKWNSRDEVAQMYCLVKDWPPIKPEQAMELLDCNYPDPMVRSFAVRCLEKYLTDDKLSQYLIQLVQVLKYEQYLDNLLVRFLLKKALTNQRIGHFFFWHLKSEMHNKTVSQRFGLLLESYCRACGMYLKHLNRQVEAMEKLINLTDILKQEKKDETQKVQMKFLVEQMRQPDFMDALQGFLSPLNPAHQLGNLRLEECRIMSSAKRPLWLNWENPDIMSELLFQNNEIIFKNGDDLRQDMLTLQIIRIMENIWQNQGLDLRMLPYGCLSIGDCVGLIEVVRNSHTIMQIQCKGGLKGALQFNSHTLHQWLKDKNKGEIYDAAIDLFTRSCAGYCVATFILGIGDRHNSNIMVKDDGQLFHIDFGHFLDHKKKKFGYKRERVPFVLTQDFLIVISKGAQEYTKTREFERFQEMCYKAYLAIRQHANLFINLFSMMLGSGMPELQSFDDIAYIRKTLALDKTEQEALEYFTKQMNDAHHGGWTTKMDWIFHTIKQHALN
Chain of PI3Kα (P26450 whole entry partner): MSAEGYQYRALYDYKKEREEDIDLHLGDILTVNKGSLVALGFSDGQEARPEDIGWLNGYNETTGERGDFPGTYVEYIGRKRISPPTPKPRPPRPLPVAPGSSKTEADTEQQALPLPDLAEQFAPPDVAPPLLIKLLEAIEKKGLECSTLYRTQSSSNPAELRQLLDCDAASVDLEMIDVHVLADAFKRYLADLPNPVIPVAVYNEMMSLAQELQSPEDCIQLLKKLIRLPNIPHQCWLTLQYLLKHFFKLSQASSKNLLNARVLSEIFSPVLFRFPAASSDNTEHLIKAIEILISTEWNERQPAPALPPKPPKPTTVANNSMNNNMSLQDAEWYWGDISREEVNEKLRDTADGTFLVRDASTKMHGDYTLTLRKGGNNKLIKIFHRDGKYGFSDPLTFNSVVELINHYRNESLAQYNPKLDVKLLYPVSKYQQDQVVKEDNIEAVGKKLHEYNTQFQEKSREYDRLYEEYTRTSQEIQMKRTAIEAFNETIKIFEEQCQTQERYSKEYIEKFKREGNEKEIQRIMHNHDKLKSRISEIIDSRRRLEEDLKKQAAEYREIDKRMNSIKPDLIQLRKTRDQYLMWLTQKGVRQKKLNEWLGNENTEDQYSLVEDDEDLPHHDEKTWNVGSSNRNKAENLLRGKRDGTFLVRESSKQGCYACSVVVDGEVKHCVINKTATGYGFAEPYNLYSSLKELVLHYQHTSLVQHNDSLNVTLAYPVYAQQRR

On to `COc1c(OCCCN2CCOCC2)ccc2c1N=C(NC(=O)c1cnc(N)nc1)N1CCN=C21` [Copanlisib], for which the IC50 in [1] was […]; in series [2], 0.000849 µM; in series [3] it was 1.99 µM; in [4], 3.5 µM; in series [5], […]; in [6] it was 0.123 µM.
In the case of `C[C@H](Nc1ncnc2nc[nH]c12)c1cc2cccc(Cl)c2c(=O)n1-c1ccccc1` [Duvelisib], the IC50 is […] in series [1] (data in the literature) and […] in [5] (data in the literature).
`CC[C@H](Nc1ncnc2[nH]cnc12)c1nc2cccc(F)c2c(=O)n1-c1ccccc1` [Idelalisib]: the EC50 in series [7] was 0.0089 µM. The AUC(0-t) was determined as 6930 ng·h/mL in series [8] (setting [11]), 5520 ng·h/mL in series [8] (setting [12]), 29900 ng·h/mL in series [8] (setting [13]) and 22400 ng·h/mL in [8] (setting [14]). For the same molecule, the Cmax in series [8] (setting [11]) is 4.17 ± 9.89 µM; in series [8] (setting [12]), 5.05 ± 6.05 µM; in [8] (setting [13]) it was 11.1 µM; in series [8] (setting [14]), 8.09 ± 0.93 µM. The half-life was 3.4 ± 2 h in [8] (100 mg/kg, T1/2, 100 mg/kg once daily oral, day 1); 1.8 ± 0.6 h in series [8] (100 mg/kg, T1/2, 100 mg/kg once daily oral, day 14); 1.9 ± 0.5 h in series [8] (200 mg/kg, T1/2, 200 mg/kg once daily oral, day 1); 4.3 ± 1.1 h in series [8] (200 mg/kg, T1/2, 200 mg/kg once daily oral, day 14). Besides, the Tmax in series [8] (setting [11]) is 0.7 ± 0.3 h; in series [8] (setting [12]), 0.4 ± 0.2 h; in [8] (setting [13]) it was 0.8 ± 0.3 h; in series [8] (setting [14]) it was 0.7 ± 0.3 h. Moreover, the IC50 in [9] was 1.12 µM; in series [10], > 30 µM.
